Calls of active or inactive are those of the source. No cut-off for these calls is given here.
Assays:
[1] = target: Adenosine kinase (Homo sapiens) (UniProt P55263); assay: Specific activity of human adenosine kinase
Outline: (§1)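 Aliquots at 0, 1, 2, 4 h quenched with perchloric acid, neutralized, monophosphate resolved by anion-exchange HPLC (ammonium phosphate gradient), UV at λmax; conversion kept <10%, linear.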

[2] = target: Adenosine kinase (Homo sapiens) (UniProt P55263); assay: Inhibition of human adenosine kinase ribavirin phosphorylation activity
Outline: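 Human adenosine kinase (clone 20-1) in Hepes pH 6.0 buffer with KCl, MgCl₂, 1 mM ATP, BSA, deoxycoformycin at 37 °C; 0.1 μM ribavirin initial substrate with test compound at 400 μM; ribavirin monophosphate formation followed by timed aliquots, acid quench and anion-exchange HPLC with UV detection.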

[3] = target: Adenosine kinase (Homo sapiens) (UniProt P55263); assay: Activity of human adenosine kinase relative to ribavirin; parameters: concentration or dose not given beside the values; outline: as §1

Sequence of Adenosine kinase (Homo sapiens) (P55263 2-362 limits assumed): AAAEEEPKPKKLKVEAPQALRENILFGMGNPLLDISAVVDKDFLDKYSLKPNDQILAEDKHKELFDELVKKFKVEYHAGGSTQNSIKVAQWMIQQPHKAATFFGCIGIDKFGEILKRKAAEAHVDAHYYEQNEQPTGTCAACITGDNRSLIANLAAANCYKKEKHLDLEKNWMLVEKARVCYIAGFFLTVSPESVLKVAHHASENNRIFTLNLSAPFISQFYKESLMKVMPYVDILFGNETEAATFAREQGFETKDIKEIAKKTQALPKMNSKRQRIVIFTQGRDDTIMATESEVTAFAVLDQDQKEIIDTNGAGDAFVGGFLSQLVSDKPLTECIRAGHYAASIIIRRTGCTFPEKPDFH

Structure (SMILES): C/N=C(/N)c1ncn([C@@H]2O[C@H](CO)[C@@H](O)[C@H]2O)n1
- Activity [1]: 11 nmol/mg/h
- Activity [2]: inactive
- Activity [3]: 5%

Structure (SMILES): O=C(O)c1ncn([C@@H]2O[C@H](CO)[C@@H](O)[C@H]2O)n1
- Activity [1]: < 4 nmol/mg/h
- Activity [2]: inactive
- Activity [3]: < 2%

Structure (SMILES): O=[N+]([O-])c1ncn([C@@H]2O[C@H](CO)[C@@H](O)[C@H]2O)n1
- Activity [1]: 36 nmol/mg/h
- Activity [2]: inactive
- Activity [3]: 18%

Structure (SMILES): CC(=O)c1ncn([C@@H]2O[C@H](CO)[C@@H](O)[C@H]2O)n1
- Activity [1]: 20 nmol/mg/h
- Activity [2]: inactive
- Activity [3]: 10%

Structure (SMILES): NC(=O)c1ncn([C@@H]2O[C@H](CO)[C@@H](O)[C@H]2O)n1
- Activity [1]: 203 nmol/mg/h

Structure (SMILES): CC(=O)Nc1ncn([C@@H]2O[C@H](CO)[C@@H](O)[C@H]2O)n1
- Activity [1]: < 4 nmol/mg/h
- Activity [2]: inactive
- Activity [3]: < 2%

Structure (SMILES): COC(=N)c1ncn([C@@H]2O[C@H](CO)[C@@H](O)[C@H]2O)n1
- Activity [1]: < 4 nmol/mg/h
- Activity [2]: inactive
- Activity [3]: < 2%

Structure (SMILES): CNC(=O)c1ncn([C@@H]2O[C@H](CO)[C@@H](O)[C@H]2O)n1
- Activity [1]: 19 nmol/mg/h
- Activity [2]: inactive
- Activity [3]: 9%

Reference: ChEMBL document CHEMBL1139898, “Structural effects on the phosphorylation of 3-substituted 1-beta-D-ribofuranosyl-1,2,4-triazoles by human adenosine kinase” (Bioorg Med Chem Lett, 2007)
